Source: ChEMBL document CHEMBL4052817 (J Med Chem, 2017)
Active and inactive are the calls of the source. No cut-off for these calls is given here.

What was measured:
[1] = biological target: T1, Cytochrome P450 2C9 (Homo sapiens, UniProt P11712); experiment: Inhibition of CYP2C9 (unknown origin); assay type: ADME
[2] = tested on: Rattus norvegicus; experiment: AUC (infinity) in Wistar-Han rat assessed as (R)-3-(5-fluoro-1H-indol-3-yl)pyrrolidine-2,5-dione at 3 mg/kg, po; assay type: ADME, organism-based; set-up: dose 3 mg/kg, route oral, time infinity; conditions: in vivo
[3] = tested on: Mus musculus; experiment: AUC (infinity) in CD-1 mouse assessed as (R)-3-(5-fluoro-1H-indol-3-yl)pyrrolidine-2,5-dione at 3 mg/kg, po; assay type: ADME, organism-based; set-up: dose 3 mg/kg, route oral, time infinity; conditions: in vivo
[4] = tested on: CT26; experiment: Antitumor activity against mouse CT26 tumor model administered as […] co-treated with anti-PDL1 mAb; assay type: functional
[5] = tested on: Canis familiaris; experiment: Cmax in beagle dog assessed as (R)-3-(5-fluoro-1H-indol-3-yl)pyrrolidine-2,5-dione at 3 mg/kg, po; assay type: ADME, organism-based, Canis lupus familiaris; set-up: dose 3 mg/kg, route oral; conditions: in vivo
[6] = tested on: Rattus norvegicus; experiment: Oral bioavailability in Wistar-Han rat assessed as (R)-3-(5-fluoro-1H-indol-3-yl)pyrrolidine-2,5-dione at 3 mg/kg; assay type: ADME, organism-based; conditions: in vivo
[7] = tested on: Hepatocyte; experiment: Induction of CYP1A2 mRNA expression in human hepatocytes at <100 uM; assay type: ADME, cell-based
[8] = tested on: Mus musculus; experiment: Oral bioavailability in CD-1 mouse assessed as (R)-3-(5-fluoro-1H-indol-3-yl)pyrrolidine-2,5-dione at 3 mg/kg; assay type: ADME, organism-based; conditions: in vivo
[9] = tested on: Canis familiaris; experiment: Half life in beagle dog assessed as (R)-3-(5-fluoro-1H-indol-3-yl)pyrrolidine-2,5-dione at 1 mg/kg, iv by LC-MS/MS method; assay type: ADME, organism-based, Canis lupus familiaris; conditions: in vivo
[10] = biological target: T1, Cytochrome P450 2C9; experiment: Time-dependent inhibition of CYP2C9 (unknown origin); assay type: ADME
[11] = biological target: Indoleamine 2,3-dioxygenase 2 (Homo sapiens) (UniProt Q6ZQW0); experiment: Inhibition of human recombinant IDO-2 up to 200 uM using tryptophan as substrate after 22 mins by LC-MS/MS method
Method in brief: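 Human IDO2 at 250 nM with inhibitor in duplicate, room temperature, in Mg/Ca-free PBS with 20 mM ascorbate, 10 μM methylene blue, 800 nM catalase, 15 μM tryptophan; HCl stop after 22 min; kynurenine quantified by RapidFire SPE-MS/MS; two replicates, geometric means.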

[12] = Inhibition of human p-gp transfected in MDCK cells assessed as decrease in digoxin transport; assay type: cell-based
[13] = Total brain to plasma partition coefficient, Kp in po dosed rat assessed as (R)-3-(5-fluoro-1H-indol-3-yl)pyrrolidine-2,5-dione; assay type: ADME, organism-based
Method in brief: (§1)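 Racemate dosed orally to rats; active enantiomer measured in brain, CSF and plasma; total brain/plasma ratio and unbound brain/unbound plasma ratio calculated.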

[14] = Drug metabolism in mouse hepatocytes assessed as oxidation; assay type: ADME, cell-based, Hepatocyte
[15] = biological target: Cytochrome P450 2C19 (Homo sapiens, UniProt P33261); experiment: Inhibition of CYP2C19 (unknown origin); assay type: ADME
[16] = Drug metabolism in human hepatocytes assessed as hydrolysis; assay type: ADME, cell-based, Hepatocyte
[17] = tested on: Canis familiaris; experiment: Tmax in beagle dog assessed as (R)-3-(5-fluoro-1H-indol-3-yl)pyrrolidine-2,5-dione at 3 mg/kg, po; assay type: ADME, organism-based, Canis lupus familiaris; conditions: in vivo
[18] = biological target: T1, Cytochrome P450 2C9; experiment: Time/NADPH-dependent inhibition of CYP2C9 (unknown origin); assay type: ADME
[19] = tested on: CT26; experiment: Antitumor activity against mouse CT26 tumor model administered as monotherapy; assay type: functional
[20] = tested on: Rattus norvegicus; experiment: AUC (infinity) in Wistar-Han rat assessed as (R)-3-(5-fluoro-1H-indol-3-yl)pyrrolidine-2,5-dione at 1 mg/kg, iv by LC-MS/MS method; assay type: ADME, organism-based; set-up: dose 1 mg/kg, time infinity, route intravenous; conditions: in vivo
Method in brief: (§2)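 Racemate given as a single 1 mg/kg IV dose to male CD-1 mice, Wistar-Han rats or beagle dogs (n=3 per species). Plasma levels of the (R)-enantiomer measured by chiral LC-MS/MS. Mean AUCinf, CLp, Vss and t1/2 reported.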

[21] = biological target: T2, Cytochrome P450 2D6 (Homo sapiens, UniProt P10635); experiment: Inhibition of CYP2D6 (unknown origin); assay type: ADME
[22] = tested on: Mus musculus; experiment: Cmax in CD-1 mouse assessed as (R)-3-(5-fluoro-1H-indol-3-yl)pyrrolidine-2,5-dione at 3 mg/kg, po; assay type: ADME, organism-based; set-up: dose 3 mg/kg, route oral; conditions: in vivo
[23] = tested on: Rattus norvegicus; experiment: Half life in Wistar-Han rat assessed as (R)-3-(5-fluoro-1H-indol-3-yl)pyrrolidine-2,5-dione at 1 mg/kg, iv by LC-MS/MS method; assay type: ADME, organism-based; conditions: in vivo; method in brief: as §2
[24] = tested on: Canis familiaris; experiment: AUC (infinity) in beagle dog assessed as (R)-3-(5-fluoro-1H-indol-3-yl)pyrrolidine-2,5-dione at 1 mg/kg, iv by LC-MS/MS method; assay type: ADME, organism-based, Canis lupus familiaris; set-up: dose 1 mg/kg, route intravenous, time infinity; conditions: in vivo; method in brief: as §2
[25] = Intrinsic apparent clearance in rat hepatocytes assessed per million cells; assay type: ADME, cell-based, Hepatocyte
[26] = biological target: Broad substrate specificity ATP-binding cassette transporter ABCG2 (Homo sapiens, UniProt Q9UNQ0); experiment: Inhibition of BCRP (unknown origin) transfected in MDCK cells assessed as decrease in pitavastatin transport; assay type: cell-based
[27] = tested on: Mus musculus; experiment: Tmax in CD-1 mouse assessed as (R)-3-(5-fluoro-1H-indol-3-yl)pyrrolidine-2,5-dione at 3 mg/kg, po; assay type: ADME, organism-based; conditions: in vivo
[28] = tested on: Panc02; experiment: Antitumor activity against mouse Pan02 tumor model administered as monotherapy; assay type: functional
[29] = Ratio of unbound drug level in brain to plasma in po dosed rat assessed as (R)-3-(5-fluoro-1H-indol-3-yl)pyrrolidine-2,5-dione; assay type: ADME, organism-based; method in brief: as §1
[30] = biological target: T3, Cytochrome P450 1A2 (Homo sapiens, UniProt P05177); experiment: Time/NADPH-dependent inhibition of CYP1A2 (unknown origin); assay type: ADME
T3 sequence (P05177 whole entry): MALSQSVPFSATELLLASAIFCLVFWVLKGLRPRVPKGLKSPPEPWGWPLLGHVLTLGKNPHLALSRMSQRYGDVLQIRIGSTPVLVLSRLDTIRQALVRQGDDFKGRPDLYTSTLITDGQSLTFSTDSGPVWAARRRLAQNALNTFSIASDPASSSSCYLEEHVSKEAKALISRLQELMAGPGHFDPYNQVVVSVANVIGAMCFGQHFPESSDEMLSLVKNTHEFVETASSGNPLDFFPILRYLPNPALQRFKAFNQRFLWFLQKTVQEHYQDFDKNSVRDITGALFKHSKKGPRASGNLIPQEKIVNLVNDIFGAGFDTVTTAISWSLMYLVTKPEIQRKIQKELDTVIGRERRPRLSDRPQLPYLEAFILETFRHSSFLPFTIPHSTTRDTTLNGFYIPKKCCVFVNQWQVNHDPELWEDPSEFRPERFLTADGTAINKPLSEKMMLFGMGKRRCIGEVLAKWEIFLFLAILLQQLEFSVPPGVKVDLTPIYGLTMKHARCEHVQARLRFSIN

[31] = tested on: Hepatocyte; experiment: Induction of CYP2B6 mRNA expression in human hepatocytes at <100 uM; assay type: ADME, cell-based
[32] = Drug metabolism in human hepatocytes assessed as oxidation; assay type: ADME, cell-based, Hepatocyte
[33] = Drug excretion in rat bile assessed as (R)-3-(5-fluoro-1H-indol-3-yl)pyrrolidine-2,5-dione; assay type: ADME; conditions: in vivo
Method in brief: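 Racemate dosed to rats (urine and bile collected) and to dogs (urine collected). The percentage of the dose excreted as unchanged (R)-enantiomer was measured.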

[34] = biological target: T2, Cytochrome P450 2D6; experiment: Time-dependent inhibition of CYP2D6 (unknown origin); assay type: ADME
[35] = Drug metabolism in dog hepatocytes assessed as oxidation; assay type: ADME, cell-based, Canis lupus familiaris, Hepatocyte
[36] = biological target: T3, Cytochrome P450 1A2; experiment: Inhibition of CYP1A2 (unknown origin); assay type: ADME

T1 sequence (P11712 whole entry): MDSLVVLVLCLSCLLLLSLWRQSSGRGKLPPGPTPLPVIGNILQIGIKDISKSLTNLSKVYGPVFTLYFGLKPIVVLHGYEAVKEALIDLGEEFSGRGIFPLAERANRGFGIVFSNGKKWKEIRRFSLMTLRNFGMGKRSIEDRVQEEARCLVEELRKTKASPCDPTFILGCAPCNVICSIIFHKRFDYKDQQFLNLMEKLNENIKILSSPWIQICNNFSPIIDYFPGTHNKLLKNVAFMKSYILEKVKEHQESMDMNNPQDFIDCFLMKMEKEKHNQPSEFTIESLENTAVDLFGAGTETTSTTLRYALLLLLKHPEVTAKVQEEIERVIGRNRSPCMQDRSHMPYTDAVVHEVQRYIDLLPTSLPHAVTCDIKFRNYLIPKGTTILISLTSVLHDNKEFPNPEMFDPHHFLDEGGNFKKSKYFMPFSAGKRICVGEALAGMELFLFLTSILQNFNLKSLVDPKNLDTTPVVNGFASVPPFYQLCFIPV
T2 sequence (P10635 whole entry): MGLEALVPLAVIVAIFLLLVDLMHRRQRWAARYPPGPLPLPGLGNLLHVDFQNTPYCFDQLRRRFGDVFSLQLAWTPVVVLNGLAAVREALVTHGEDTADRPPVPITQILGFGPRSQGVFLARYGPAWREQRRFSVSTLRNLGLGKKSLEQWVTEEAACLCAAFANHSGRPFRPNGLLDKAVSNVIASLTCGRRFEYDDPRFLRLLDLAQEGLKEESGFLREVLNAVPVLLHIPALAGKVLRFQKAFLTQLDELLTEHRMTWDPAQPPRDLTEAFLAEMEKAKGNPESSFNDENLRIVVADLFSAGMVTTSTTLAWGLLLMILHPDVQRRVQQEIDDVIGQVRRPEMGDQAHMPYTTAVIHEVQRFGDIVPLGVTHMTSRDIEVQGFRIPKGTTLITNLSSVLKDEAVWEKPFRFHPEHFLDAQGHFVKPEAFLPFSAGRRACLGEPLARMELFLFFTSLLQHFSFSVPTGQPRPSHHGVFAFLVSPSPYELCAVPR
Chain of Broad substrate specificity ATP-binding cassette transporter ABCG2 (Q9UNQ0 whole entry): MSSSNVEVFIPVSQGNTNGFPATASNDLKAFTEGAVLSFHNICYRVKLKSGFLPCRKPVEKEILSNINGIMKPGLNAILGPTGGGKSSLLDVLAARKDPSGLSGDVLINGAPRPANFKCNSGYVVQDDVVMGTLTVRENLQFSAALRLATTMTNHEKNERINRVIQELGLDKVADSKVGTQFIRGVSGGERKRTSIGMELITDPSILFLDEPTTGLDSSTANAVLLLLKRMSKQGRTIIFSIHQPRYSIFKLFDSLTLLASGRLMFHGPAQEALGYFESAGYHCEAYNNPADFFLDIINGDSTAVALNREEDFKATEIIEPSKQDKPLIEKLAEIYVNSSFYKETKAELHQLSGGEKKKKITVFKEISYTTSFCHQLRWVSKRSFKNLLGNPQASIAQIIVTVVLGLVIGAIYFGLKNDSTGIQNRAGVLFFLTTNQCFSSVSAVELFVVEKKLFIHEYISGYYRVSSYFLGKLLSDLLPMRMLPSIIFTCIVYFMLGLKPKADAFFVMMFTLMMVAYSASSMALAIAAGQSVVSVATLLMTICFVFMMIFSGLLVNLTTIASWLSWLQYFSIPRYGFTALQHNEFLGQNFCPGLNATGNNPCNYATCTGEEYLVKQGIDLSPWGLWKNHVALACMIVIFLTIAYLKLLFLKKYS
Chain of Cytochrome P450 2C19 (P33261 whole entry): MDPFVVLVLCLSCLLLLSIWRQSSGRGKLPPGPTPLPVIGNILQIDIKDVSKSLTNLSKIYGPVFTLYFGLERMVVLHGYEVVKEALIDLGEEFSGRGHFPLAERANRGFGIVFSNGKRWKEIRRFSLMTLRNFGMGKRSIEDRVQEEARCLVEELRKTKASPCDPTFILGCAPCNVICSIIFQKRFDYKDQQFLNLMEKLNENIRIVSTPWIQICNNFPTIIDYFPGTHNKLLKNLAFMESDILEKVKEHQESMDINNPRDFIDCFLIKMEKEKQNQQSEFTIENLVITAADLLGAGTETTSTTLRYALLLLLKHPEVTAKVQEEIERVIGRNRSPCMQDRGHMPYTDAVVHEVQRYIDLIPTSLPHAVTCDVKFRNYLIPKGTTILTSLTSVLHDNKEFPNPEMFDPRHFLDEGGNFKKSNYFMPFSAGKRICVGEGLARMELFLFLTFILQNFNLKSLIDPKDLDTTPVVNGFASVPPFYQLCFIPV
Chain of Indoleamine 2,3-dioxygenase 2 (Homo sapiens) (Q6ZQW0 whole entry): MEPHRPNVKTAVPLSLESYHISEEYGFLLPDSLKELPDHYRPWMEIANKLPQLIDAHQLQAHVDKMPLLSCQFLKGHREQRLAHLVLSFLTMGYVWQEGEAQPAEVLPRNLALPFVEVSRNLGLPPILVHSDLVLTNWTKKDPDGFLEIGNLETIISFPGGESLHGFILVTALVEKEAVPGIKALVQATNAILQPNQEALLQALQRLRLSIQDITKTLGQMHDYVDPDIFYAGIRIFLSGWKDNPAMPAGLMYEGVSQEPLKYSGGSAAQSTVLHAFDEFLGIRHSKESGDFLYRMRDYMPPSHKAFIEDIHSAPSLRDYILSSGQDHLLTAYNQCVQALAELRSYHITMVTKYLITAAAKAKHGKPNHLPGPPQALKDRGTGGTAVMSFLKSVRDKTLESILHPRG

**Q.** With O=C1CC(c2c[nH]c3ccc(F)cc23)C(=O)N1 (stereo unspecified) [PF-06840003] as the molecule, how does the IC50 [1] read?
**A.** > 100 µM

**Q.** And the AUC [2]?
**A.** 6940 ng·h/mL

**Q.** What about the AUC [3] of the same molecule?
**A.** 2170 ng·h/mL

**Q.** What about the Activity [4] of the same molecule?
**A.** Active

**Q.** What about the Cmax [5] of the same molecule?
**A.** 219 ng/mL

**Q.** And the F [6]?
**A.** 94%

**Q.** And the Activity [7]?
**A.** Not Active

**Q.** What about the F [8] of the same molecule?
**A.** 59.3%

**Q.** What about the t1/2 [9] of the same molecule?
**A.** 48.1 min

**Q.** What about the TDI [10] of the same molecule?
**A.** Not Active

**Q.** What about the inhibition [11] of the same molecule?
**A.** inactive

**Q.** What about the IC50 [12] of the same molecule?
**A.** > 300 µM

**Q.** What about the Kp [13] of the same molecule?
**A.** 0.51

**Q.** And the Drug metabolism [14]?
**A.** Metabolite_Detected

**Q.** And the IC50 [15]?
**A.** 78 µM

**Q.** And the Drug metabolism [16]?
**A.** Metabolite_Detected

**Q.** And the Tmax [17]?
**A.** 15 min

**Q.** What about the “inhibition (INH)” value [18] of the same molecule?
**A.** Not Active

**Q.** What about the Activity [19] of the same molecule?
**A.** Active

**Q.** And the AUC [20]?
**A.** 2520 ng·h/mL

**Q.** And the IC50 [21]?
**A.** > 100 µM

**Q.** What about the Cmax [22] of the same molecule?
**A.** 538 ng/mL

**Q.** What about the t1/2 [23] of the same molecule?
**A.** 133 min

**Q.** What about the AUC [24] of the same molecule?
**A.** 423 ng·h/mL

**Q.** And the “CLH(app)” value [25]?
**A.** 2.3 µL/min

**Q.** What about the IC50 [26] of the same molecule?
**A.** 65.4 µM

**Q.** What about the Tmax [27] of the same molecule?
**A.** 34.8 min

**Q.** And the Activity [28]?
**A.** Active

**Q.** And the “K(p,uu,brain)” value [29]?
**A.** 0.2

**Q.** And the “inhibition (INH)” value [30]?
**A.** Not Active

**Q.** And the Activity [31]?
**A.** Not Active

**Q.** What about the Drug metabolism [32] of the same molecule?
**A.** Metabolite_Detected

**Q.** What about the Drug excretion [33] of the same molecule?
**A.** < 1 %ID

**Q.** And the TDI [34]?
**A.** Not Active

**Q.** What about the Drug metabolism [35] of the same molecule?
**A.** Metabolite_Detected

**Q.** What about the IC50 [36] of the same molecule?
**A.** > 100 µM
